Shown are actives, neighbours in structure and some others; about 6.4% of the full set was active somewhere.
TbMetRS inhib: T. brucei MetRS inhibitors, primary screen, biochemical, luminescence; purified T. brucei MetRS, ATP depletion, Kinase-Glo luminescence; inhibition, % at 11.9 µM; methionyl-tRNA synthetase (Trypanosoma brucei brucei); hit rate 0.4% among 360,000;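 active = inhibition above a per-plate cutoff of the control wells' mean inhibition plus 3 SD, cut at about 5.5% in these data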;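 note: 0% = DMSO wells median and 100% = median of wells with control inhibitor compound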
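assay system = parasite MetRS enzyme | timing = 15 min preincubation, 2 h reaction, all 25 °C | evaluation = percent inhibition relative to median high and low control wells | medium = HEPES buffer containing pyrophosphatase, BSA, spermine, DTT | compound = single dose, 11.9 µM final nominal, 0.9% final DMSO | detection = Kinase-Glo luminescence, ATP depletion format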
CHOP inh: inhibitors of CHOP promoter induction, primary screen, cell-based, unfolded protein response, luciferase reporter; CHO-K1 CHOP-promoter luciferase, tunicamycin-induced, 15-18 h; inhibition, % at 10 µM; hit rate 3.8% among 220,000;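 active = compounds that reduced the stress-induced luciferase reporter signal by more than about 70% of percent inhibition, limit read from the data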;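 note: 0% = tunicamycin plus vehicle and 100% = wells without tunicamycin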
WT yeast gro inh: growth inhibition of WT strain, primary screen, mitochondrial fusion inhibitor project, WT and mutant strains, chemical genetic; mitochondrial fusion phenotypic screen; inhibition, % at 10 µM; hit rate 2.1% among 190,000; AID 1362, 2008; in the data active = inhibition above about 58%; tested in S. cerevisiae
EBV gp42 block: Epstein-Barr virus gp42 inhibitors, primary screen, biochemical, uHTS, fluorescence polarization; hit rate 0.42% among 220,000; inhibition, % (tested at 21.74 µM); AID 1085, 2008; Glycoprotein 42 (Epstein-Barr virus (strain AG876)), Q1HVG2; Fluorescence polarization binding assay, mP read-out; in the data active = inhibition above about 50%
Target sequence (Q1HVG2 whole entry, looked up): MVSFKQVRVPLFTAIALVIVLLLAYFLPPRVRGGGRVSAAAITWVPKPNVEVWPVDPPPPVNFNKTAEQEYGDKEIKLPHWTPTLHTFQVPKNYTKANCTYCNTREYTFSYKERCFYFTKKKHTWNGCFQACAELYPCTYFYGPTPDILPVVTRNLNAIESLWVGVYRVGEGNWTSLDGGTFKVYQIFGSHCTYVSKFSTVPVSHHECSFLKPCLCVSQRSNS
MPTP block: mitochondrial permeability transition pore inhibitors, primary screen, biochemical, isolated mouse mitochondria, absorbance. Ca2+ swelling absorbance, 30 min. inhibition, % at 10 µM. hit rate 1.4% among 360,000. AID 602449, 2012;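 active = inhibition of 50% or more, scaled per plate between neutral and stimulator controls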;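 note: 0% = DMSO wells given calcium and 100% = 1 mM EGTA wells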
NR3A LBD binder: binders of NR3A ligand-binding domain, primary screen, biophysical, differential scanning fluorimetry, uHTS. Glutamate receptor ionotropic, NMDA 3A (GRIN3A) ligand-binding domain. NR3A LBD differential scanning fluorimetry, Tm shift; 0% = protein alone, 100% = glycine-bound protein. Tm shift relative to glycine control, % at 25 µM. hit rate 2.5% among 340,000;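 active = melting temperature shift of at least 10% of the positive control shift, at one fixed dose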
Rh123 counter: fluorescence retest of MPTP screen hits in isolated mitochondria, single concentration; shares compounds with MPTP block; membrane potential, Rhodamine 123 fluorescence; inhibition, % at 10 µM; hit rate 78% among 5,000; AID 624504, 2012; in the data active = inhibition above about 22%;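 note: 0% = DMSO vehicle and 100% = positive control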
MPTP abs DR: mitochondrial permeability transition pore inhibitors, dose response, biochemical, absorbance, uHTS hits. IC50, µM. hit rate 58% among 780. shares compounds with MPTP block. isolated mitochondria swelling; in the data active = IC50 below about 20 µM
MPTP counter DR: fluorescent counter-screen in isolated mitochondria, dose response, counter-screen for MPTP inhibitor project, biochemical, fluorescence, uHTS hits. shares compounds with MPTP block. isolated mitochondria counterscreen, fluorescence read-out. IC50, µM. hit rate 49% among 780. AID 651564, 2012; in the data active = IC50 below about 80 µM
Starred values were filed as active, the others as inactive; . = not tested or not shown.

SMILES	TbMetRS inhib	CHOP inh	WT yeast gro inh	EBV gp42 block	MPTP block	NR3A LBD binder	Rh123 counter	others
CCc1nn(C(C)C(=O)NCCc2ccc(OC)c(OC)c2)c(=O)c2cc3occc3n12 (stereo not drawn)	0	0	-3	-19	-6	0	.
Cn1c(NCc2c(O)ccc3ccccc23)nc2ccccc21	-1	17	59	5	51*	14*	45*
Oc1ccc(N=Nc2ccccc2C(F)(F)F)c2cccnc12	1	.	.	.	8	-1	.
CC(=O)N1CCN(c2ccc(NC(=O)c3ccc(C)cc3)cc2)CC1	0	0	12	2	0	-2	.
Cc1onc(-c2ccccc2)c1C(=O)NNC(=S)NC(=O)c1ccc(Cl)cc1Cl	-1	86*	-23	-9	104*	-8	33*
CCOC(=O)c1c(NC(=O)C2CCCCC2)sc2c1CCN(CC)C2	0	.	.	.	58*	2	-9	MPTP abs DR=15*;MPTP counter DR=>80
C=CCc1cccc(CNc2nc3ccccc3n2CCN2CCOCC2)c1O	3	50	9	-15	0	-3	.
C=CCn1c(SCC(=O)OCC)nc2cc(C(=O)NCc3ccco3)ccc2c1=O	-1	14	10	-9	2	1	.
C=CCn1c(=O)c(C(=O)NCc2ccccc2)c(O)c2ccccc21	0	.	.	.	3	2	.
Cc1ccc2nc(-c3ccc(N4C(=O)CC(N5CCN(CCO)CC5)C4=O)cc3)sc2c1 (stereo not drawn)	0	-25	-20	-2	94*	-2	-6	MPTP abs DR=19*;MPTP counter DR=>80
O=C(CCc1ccccc1)N/N=C/c1cc(Br)ccc1O	0	76*	13	3	91*	-20	80*
Cc1cccc(S(=O)(=O)c2c(N)n(Cc3ccco3)c3nc4ccccc4nc23)c1	3	57	15	4	10	6	.
CCCN(CCC)CC(O)Cn1cc(/C=C/C(=O)c2cccs2)c2ccccc21 (stereo not drawn)	0	3	15	-120	74*	-2	-16
COc1cc(NC(=S)NCCC(c2ccccc2)c2ccccc2)cc(OC)c1	0	46	66*	1	78*	-3	92*
O=C(/C=C/c1c(Cl)cccc1Cl)Nc1ccncc1	4	50	17	-13	62*	27*	57*
COc1ccc(NCc2nc3ccccc3n2CCOc2ccccc2)cc1	-1	43	21	9	1	2	.
CC(C)COc1ccc(C(=O)OC2CC(C)(C)OCC2CN(C)C)cc1 (stereo not drawn)	-2	71*	4	-24	68*	-2	-8	MPTP abs DR=12*;MPTP counter DR=>80
Cc1ccc(SCc2nc3ccccc3n2CC(=O)Nc2ccccc2)cc1	2	34	28	-10	10	0	.
CC(/C=N/Nc1nc(C)cc(=O)[nH]1)=C\c1ccccc1	-1	17	11	-8	2	-2	.
Cc1noc(-c2ccccc2)c1NC(=O)Nc1ccc(Cl)cc1	4	11	.	-10	84*	2	97*
CCOC(=O)c1cccc(NC(=O)/C=C/c2ccc([N+](=O)[O-])cc2)c1	-1	59	-4	-18	92*	5	78*
CC(=O)C1=C(O)C(=O)N(c2ccc(O)cc2)C1c1ccc(C)cc1 (stereo not drawn)	-1	.	.	.	1	0	.
COc1ccccc1C(=O)NCCOc1ccc(C(C)(C)C)cc1	0	.	.	.	0	2	.
COC(=O)Cc1ccc(NC(=S)NCc2ccccc2Cl)cc1	1	25	39	-4	4	-11	.
CCc1ccc(NC(=O)[C@H](Cc2c[nH]c3ccccc23)NC(=O)[C@@H]2Cc3ccccc3CN2)cc1	1	.	.	.	72*	-2	-16	MPTP abs DR=7.6*;MPTP counter DR=>80
SMILES	TbMetRS inhib	CHOP inh	WT yeast gro inh	EBV gp42 block	MPTP block	NR3A LBD binder	Rh123 counter	others
O=C(NCc1ccc2c(c1)OCO2)C1CCC(CNS(=O)(=O)c2ccc(Cl)cc2)CC1 (stereo not drawn)	-1	-8	-1	-25	-1	2	.
Cc1cc(O)c2c(c1)C(=O)c1cc(O)cc(O)c1C2=O	0	6	.	.	50*	10*	80*
Cc1ccc(-c2nc(CSc3nc4ccccc4c(=O)n3C)cs2)cc1	0	29	15	-28	100*	-2	45*
CC(=O)c1ccc(NC(=O)CSC(C)C)cc1	-1	-11	2	-5	0	-1	.
COCCn1nnnc1C(c1ccc(OC)cc1)N1CCN(c2ccccc2F)CC1 (stereo not drawn)	-1	10	32	-5	-2	3	.
CC1=C(C(=O)OCc2ccccc2)C(c2cccc(F)c2)NC(=O)N1 (stereo not drawn)	-1	.	.	.	-1	-1	.
CCN(CC)CCCNC(=O)c1cc(-c2ccc(Cl)c(Cl)c2)on1	1	-11	6	-13	79*	0	-5
COc1ccccc1CNCC(O)(c1ccc(F)cc1)c1ccc(F)cc1	0	.	.	.	1	0	.
Cc1ccc(Oc2cc(N3CCOCC3)nc(-c3ccccc3)n2)cc1	-1	30	-19	-7	0	0	.
Cc1ccc(N/N=C(\C#N)C(N)=S)cc1C	0	7	49	-9	67*	-6	89*
C/C(CC(=O)Nc1ccc2c(c1)OCCO2)=N\NC(=O)COc1ccccc1C	-2	.	.	.	2	-3	.
CCCn1nc([N+](=O)[O-])c(C(C#N)c2nc3ccccc3s2)c(Cl)c1=O (stereo not drawn)	-1	36	78*	1	112*	6	46*
COc1ccc(C(=O)NCCNc2nc3ccc(C)cc3cc2C#N)cc1OC	-1	.	.	.	1	1	.
CN(C)S(=O)(=O)c1cc(NC(=O)CSc2nn(-c3ccc(Cl)cc3)c(=S)s2)ccc1Cl	-1	48	-10	-6	70*	16*	81*
COc1cccc(OCCNC(=O)CSc2ccc(C(F)(F)F)cc2[N+](=O)[O-])c1	0	85*	0	5	76*	-4	46*
O=C(c1cc(COc2cccc(C(F)(F)F)c2)on1)N1CCC(Oc2cccnc2)CC1	0	.	.	.	60*	1	83*
CCN1C(=O)C(CC(=O)Nc2ccc(F)cc2)N(Cc2ccco2)C1=S (stereo not drawn)	-1	20	14	-8	1	-1	.
Cc1nn(-c2ccc(Cl)cc2)c2[nH]c(CCl)cc(=O)c12	0	.	.	.	81*	-1	81*

Screening results (PubChem)
